Measurements taken from paper PMC6120582 (Science (New York, N.Y.), 2018).
Values belong to the compound of their own block, whether it stands above or below them.

Key:
eIF2 = eIF2 (Homo sapiens, UniProt P41091); assay: GDP unloading assay, displacement of Bodipy-GDP; format: binding; settings: 1000-fold excess of unlabelled GDP; exchange catalysed by eIF2B
eIF2B(αβγδε)2 [1] = biological target: eIF2B(αβγδε)2 (Homo sapiens, UniProt P49770+Q9UI10, Q9UI10:L179A); assay: GEF assay, unloading of Bodipy-GDP from eIF2; format: biochemical; settings: assembled eIF2B(βγδε) and eIF2B(α2); activator
Chain of eIF2B(αβγδε)2 (Homo sapiens, UniProt P49770+Q9UI10, Q9UI10:L179A) (P49770 whole entry): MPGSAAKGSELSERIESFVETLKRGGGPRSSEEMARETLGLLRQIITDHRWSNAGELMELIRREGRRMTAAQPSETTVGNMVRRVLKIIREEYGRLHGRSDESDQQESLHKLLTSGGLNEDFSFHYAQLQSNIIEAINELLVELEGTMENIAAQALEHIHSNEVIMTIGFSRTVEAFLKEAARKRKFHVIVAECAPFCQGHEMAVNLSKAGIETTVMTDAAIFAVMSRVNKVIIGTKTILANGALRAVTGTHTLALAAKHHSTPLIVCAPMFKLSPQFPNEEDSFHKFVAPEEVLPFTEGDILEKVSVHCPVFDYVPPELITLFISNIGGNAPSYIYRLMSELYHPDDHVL
Chain of eIF2B(αβγδε)2 (Homo sapiens, UniProt P49770+Q9UI10, Q9UI10:L179A) (Q9UI10 whole entry L179A): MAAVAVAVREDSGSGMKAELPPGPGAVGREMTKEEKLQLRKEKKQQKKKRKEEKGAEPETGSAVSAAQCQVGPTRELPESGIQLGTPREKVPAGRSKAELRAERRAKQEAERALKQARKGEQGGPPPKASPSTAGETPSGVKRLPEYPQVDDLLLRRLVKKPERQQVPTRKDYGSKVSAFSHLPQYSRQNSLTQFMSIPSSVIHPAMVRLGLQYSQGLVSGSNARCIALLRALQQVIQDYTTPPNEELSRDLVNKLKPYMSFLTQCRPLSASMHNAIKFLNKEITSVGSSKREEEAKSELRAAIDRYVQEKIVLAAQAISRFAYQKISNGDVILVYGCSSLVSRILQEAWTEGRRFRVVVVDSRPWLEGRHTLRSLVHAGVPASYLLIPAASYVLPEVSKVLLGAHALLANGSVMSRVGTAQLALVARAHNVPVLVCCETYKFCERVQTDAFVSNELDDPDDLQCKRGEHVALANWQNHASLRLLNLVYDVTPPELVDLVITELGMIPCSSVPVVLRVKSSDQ
Chain of eIF2B(αβγδε)2 (Homo sapiens, UniProt P49770+Q9UI10, Q9UI10:L179A) (Q14232 whole entry partner): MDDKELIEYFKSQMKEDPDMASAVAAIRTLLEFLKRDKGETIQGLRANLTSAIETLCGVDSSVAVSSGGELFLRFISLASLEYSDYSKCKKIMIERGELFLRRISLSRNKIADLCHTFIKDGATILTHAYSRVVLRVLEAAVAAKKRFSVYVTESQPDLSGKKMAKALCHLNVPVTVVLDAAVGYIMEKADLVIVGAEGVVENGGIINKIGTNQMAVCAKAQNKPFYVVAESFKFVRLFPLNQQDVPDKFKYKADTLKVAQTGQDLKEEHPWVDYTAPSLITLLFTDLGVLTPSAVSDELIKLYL
Chain of eIF2B(αβγδε)2 (Homo sapiens, UniProt P49770+Q9UI10, Q9UI10:L179A) (Q9NR50 whole entry partner): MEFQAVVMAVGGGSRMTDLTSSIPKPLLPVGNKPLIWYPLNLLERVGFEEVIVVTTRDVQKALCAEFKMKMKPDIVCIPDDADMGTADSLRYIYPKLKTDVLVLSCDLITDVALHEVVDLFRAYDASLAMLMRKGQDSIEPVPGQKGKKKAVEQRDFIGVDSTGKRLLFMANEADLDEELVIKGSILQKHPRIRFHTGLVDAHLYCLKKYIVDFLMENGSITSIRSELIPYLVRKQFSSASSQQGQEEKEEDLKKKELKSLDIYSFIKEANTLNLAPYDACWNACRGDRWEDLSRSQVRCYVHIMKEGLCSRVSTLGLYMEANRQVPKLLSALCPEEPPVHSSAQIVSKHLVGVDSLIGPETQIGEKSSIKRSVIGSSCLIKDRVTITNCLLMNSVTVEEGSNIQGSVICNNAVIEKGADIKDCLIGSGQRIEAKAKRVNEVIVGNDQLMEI
Chain of eIF2B(αβγδε)2 (Homo sapiens, UniProt P49770+Q9UI10, Q9UI10:L179A) (Q13144 2-721 partner): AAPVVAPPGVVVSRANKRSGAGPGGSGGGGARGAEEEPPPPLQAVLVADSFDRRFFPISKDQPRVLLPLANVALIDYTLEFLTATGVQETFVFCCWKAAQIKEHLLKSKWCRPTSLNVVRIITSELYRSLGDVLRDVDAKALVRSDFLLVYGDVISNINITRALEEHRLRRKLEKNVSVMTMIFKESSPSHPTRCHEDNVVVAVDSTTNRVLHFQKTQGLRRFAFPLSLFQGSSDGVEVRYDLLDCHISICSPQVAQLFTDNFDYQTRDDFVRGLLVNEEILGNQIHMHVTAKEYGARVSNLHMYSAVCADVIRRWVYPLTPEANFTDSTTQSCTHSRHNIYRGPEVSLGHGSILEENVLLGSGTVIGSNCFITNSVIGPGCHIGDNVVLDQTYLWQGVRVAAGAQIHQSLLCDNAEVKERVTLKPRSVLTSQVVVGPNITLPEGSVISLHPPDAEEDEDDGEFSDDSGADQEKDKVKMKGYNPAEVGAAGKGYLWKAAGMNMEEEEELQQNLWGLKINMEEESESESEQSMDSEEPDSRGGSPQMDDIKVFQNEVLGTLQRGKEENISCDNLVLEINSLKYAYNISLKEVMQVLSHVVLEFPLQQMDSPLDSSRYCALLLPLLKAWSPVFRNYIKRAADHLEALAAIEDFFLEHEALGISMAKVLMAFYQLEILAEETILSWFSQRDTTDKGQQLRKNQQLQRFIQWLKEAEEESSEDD
Procedure, shortened: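 Human eIF2B subunits were co-expressed in E. coli from three plasmids, and the βγδε (δL179A) and α2 subcomplexes were purified separately and combined. The substrate was non-phosphorylated human eIF2 from gcn2Δ S. cerevisiae, loaded with Bodipy-GDP. A 1000-fold excess of unlabeled GDP was added as a chase, and the fluorescence decrease was followed with and without test compound. kobs came from a single-exponential fit.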

eIF2B(αβγδε)2 [2] = biological target: eIF2B(αβγδε)2 (Homo sapiens, UniProt P49770+Q9UI10, P49770:H188A); assay: decamer stability, sucrose gradient velocity sedimentation; format: binding; settings: 500 nM ISRIB, 400 mM salt
Chain of eIF2B(αβγδε)2 (Homo sapiens, UniProt P49770+Q9UI10, P49770:H188A) (P49770 whole entry H188A): as the sequence (P49770 whole entry) above, with H188A counted along it
Chain of eIF2B(αβγδε)2 (Homo sapiens, UniProt P49770+Q9UI10, P49770:H188A) (Q9UI10 whole entry): as the sequence (Q9UI10 whole entry L179A) above, with A179L counted along it
Chain of eIF2B(αβγδε)2 (Homo sapiens, UniProt P49770+Q9UI10, P49770:H188A) (Q14232 whole entry partner): as the sequence (Q14232 whole entry partner) above
Chain of eIF2B(αβγδε)2 (Homo sapiens, UniProt P49770+Q9UI10, P49770:H188A) (Q9NR50 whole entry partner): as the sequence (Q9NR50 whole entry partner) above
Chain of eIF2B(αβγδε)2 (Homo sapiens, UniProt P49770+Q9UI10, P49770:H188A) (Q13144 2-721 partner): as the sequence (Q13144 2-721 partner) above

Chain of eIF2 (P41091 2-472): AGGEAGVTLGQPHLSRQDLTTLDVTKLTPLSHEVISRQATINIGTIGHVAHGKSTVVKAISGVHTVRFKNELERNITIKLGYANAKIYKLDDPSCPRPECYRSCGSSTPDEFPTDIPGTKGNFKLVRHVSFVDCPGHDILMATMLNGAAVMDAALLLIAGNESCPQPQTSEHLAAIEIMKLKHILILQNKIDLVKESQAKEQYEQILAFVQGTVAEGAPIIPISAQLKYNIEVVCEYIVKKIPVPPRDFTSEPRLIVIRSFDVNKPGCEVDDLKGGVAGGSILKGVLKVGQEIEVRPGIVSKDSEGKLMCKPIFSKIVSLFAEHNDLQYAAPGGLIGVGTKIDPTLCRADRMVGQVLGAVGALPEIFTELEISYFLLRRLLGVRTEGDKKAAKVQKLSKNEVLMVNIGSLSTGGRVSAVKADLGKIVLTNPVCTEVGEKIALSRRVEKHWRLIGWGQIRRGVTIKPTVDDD
Chain of eIF2 (P05198 whole entry partner): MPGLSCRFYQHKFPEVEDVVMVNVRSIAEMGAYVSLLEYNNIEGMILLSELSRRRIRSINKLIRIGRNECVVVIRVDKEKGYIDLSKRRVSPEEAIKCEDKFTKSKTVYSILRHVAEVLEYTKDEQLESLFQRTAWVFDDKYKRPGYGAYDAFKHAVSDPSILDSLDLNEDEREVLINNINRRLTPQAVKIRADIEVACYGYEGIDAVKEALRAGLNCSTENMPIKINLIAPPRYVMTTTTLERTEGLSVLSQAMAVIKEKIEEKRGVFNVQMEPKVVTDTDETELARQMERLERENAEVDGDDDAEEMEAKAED
Chain of eIF2 (P20042 2-333 partner): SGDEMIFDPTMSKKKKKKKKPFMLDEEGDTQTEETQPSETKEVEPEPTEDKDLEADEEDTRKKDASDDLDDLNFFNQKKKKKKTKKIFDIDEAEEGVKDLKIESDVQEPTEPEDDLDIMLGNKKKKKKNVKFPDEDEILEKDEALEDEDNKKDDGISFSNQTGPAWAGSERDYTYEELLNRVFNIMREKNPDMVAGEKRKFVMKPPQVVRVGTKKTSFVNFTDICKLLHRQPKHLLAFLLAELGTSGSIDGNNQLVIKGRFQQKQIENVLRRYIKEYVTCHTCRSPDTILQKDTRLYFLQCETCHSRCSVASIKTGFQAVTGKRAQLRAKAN

Structure (SMILES): Nc1nc2c(ncn2[C@@H]2O[C@H](COP(=O)(O)OP(=O)(O)O)[C@@H](O)[C@H]2O)c(=O)[nH]1 [GDP]
GDP unloading assay, displacement of Bodipy-GDP (eIF2): we added fluorescent Bodipy-GDP to GDP-bound eIF2

fold activation of GEF activity (kobs) (eIF2B(αβγδε)2 [1]): ~ 3 fold
Structure (SMILES): C[C@@H](Oc1ccc(Cl)cc1)C(=O)N[C@H]1CC[C@H](NC(=O)[C@@H](C)Oc2ccc(Cl)cc2)CC1 [ISRIB-A19(R,R)]

Structure (SMILES): O=C(COc1ccc(Cl)cc1)N[C@H]1CC[C@H](NC(=O)COc2ccc(Cl)cc2)CC1 [ISRIB]
decamer stabilization (inactive: none seen) (eIF2B(αβγδε)2 [2]): ISRIB did not stabilize eIF2B(βH188A) decamers
